Assay results: ChEMBL document CHEMBL4368914, “Tricyclic Indazoles-A Novel Class of Selective Estrogen Receptor Degrader Antagonists” (J Med Chem, 2019)
Converted amounts (≈) assume the structure as drawn.

Tests used:
[1] = Fraction unbound in mouse plasma by equilibrium dialysis; format: ADME, cell-free
[2] = Intrinsic clearance in rat hepatocytes assessed per million cells; format: ADME, cell-based, Hepatocyte; conditions: read-out: CLH
How it was run: (§1)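 Rate of metabolism (µl/min/10⁶ cells) measured from DMSO stock in isolated hepatocytes diluted to 1x10⁶ cells/mL.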

[3] = Clearance in dog at 0.5 mg/kg, iv or 1 mg/kg, po; format: ADME, organism-based, Canis lupus familiaris; conditions: in vivo
How it was run: (§2)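 Single IV dose of 0.5 mg/kg and oral dose of 1 mg/kg in rat and dog. Both routes were formulated in 5% DMSO:95% hydroxypropyl β-cyclodextrin (30% w/v), at 1 mL/kg IV and 4 mL/kg PO.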

[4] = target: Voltage-gated inwardly rectifying potassium channel KCNH2 (Homo sapiens, UniProt Q12809); experiment: Inhibition of human ERG by plate based planar patch clamp assay
Cytochrome P450 3A4 = Cytochrome P450 3A4 (Homo sapiens, UniProt P08684); experiment: Inhibition of CYP3A4 in human liver microsomes; format: ADME
How it was run: (§3)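 High-throughput human liver microsome assay across a panel of five CYP isoforms, giving IC50.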

[5] = Glutathione reactivity in human liver microsomes assessed as GSH trapping ratio of compound to clozapine; format: ADME, Microsome
How it was run: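 Glutathione trapping in human liver microsomes, expressed as a ratio to clozapine.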

[6] = Fraction unbound in Alderley Park Han Wistar rat plasma by equilibrium dialysis; format: ADME, cell-free
How it was run: (§4)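 Equilibrium dialysis from DMSO stock in 10% plasma, either Alderley Park Han Wistar rat plasma or human plasma.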

[7] = Half life in dog at 0.5 mg/kg, iv or 1 mg/kg, po; format: ADME, organism-based, Canis lupus familiaris; conditions: in vivo; how it was run: as §2
[8] = Efflux ratio of apparent permeability in MDCK cells at 10 uM; format: ADME, cell-based, Canis lupus familiaris; conditions: dog
How it was run: (§5)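 Compound at 10 μM incubated on cultured Caco-2 or MDCK cells. Permeability was measured apical-to-basolateral and basolateral-to-apical, and efflux ratio was taken as (B to A)/(A to B).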

Cytochrome P450 1A2 = target: T1, Cytochrome P450 1A2 (Homo sapiens, UniProt P05177); experiment: Inhibition of CYP1A2 in human liver microsomes; format: ADME; how it was run: as §3
T1 sequence (P05177 whole entry): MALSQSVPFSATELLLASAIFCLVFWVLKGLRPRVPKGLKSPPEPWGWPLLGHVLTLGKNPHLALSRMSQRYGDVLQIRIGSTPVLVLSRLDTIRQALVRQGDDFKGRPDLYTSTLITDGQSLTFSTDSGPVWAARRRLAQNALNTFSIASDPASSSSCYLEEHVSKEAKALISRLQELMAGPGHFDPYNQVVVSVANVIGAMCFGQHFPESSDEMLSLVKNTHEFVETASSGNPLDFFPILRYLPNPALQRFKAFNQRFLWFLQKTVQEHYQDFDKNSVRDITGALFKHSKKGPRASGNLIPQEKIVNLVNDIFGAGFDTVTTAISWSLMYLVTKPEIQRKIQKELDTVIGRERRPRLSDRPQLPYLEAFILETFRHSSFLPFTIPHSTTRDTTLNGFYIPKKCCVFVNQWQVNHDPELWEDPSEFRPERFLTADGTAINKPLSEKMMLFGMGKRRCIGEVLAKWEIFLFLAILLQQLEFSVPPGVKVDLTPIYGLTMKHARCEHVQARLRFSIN

[9] = Oral bioavailability in dog at 1 mg/kg; format: ADME, organism-based, Canis lupus familiaris; conditions: in vivo; how it was run: as §2
[10] = Apparent permeability in MDCK cells at 10 uM; format: ADME, cell-based, Canis lupus familiaris; conditions: dog; how it was run: as §5
Estrogen receptor [11] = target: T2, Estrogen receptor (Homo sapiens, UniProt P03372); experiment: Binding affinity to recombinant human GST-tagged ERalpha LBD expressed in baculovirus-infected insect cells by lantha screen assay
T2 sequence (P03372 whole entry): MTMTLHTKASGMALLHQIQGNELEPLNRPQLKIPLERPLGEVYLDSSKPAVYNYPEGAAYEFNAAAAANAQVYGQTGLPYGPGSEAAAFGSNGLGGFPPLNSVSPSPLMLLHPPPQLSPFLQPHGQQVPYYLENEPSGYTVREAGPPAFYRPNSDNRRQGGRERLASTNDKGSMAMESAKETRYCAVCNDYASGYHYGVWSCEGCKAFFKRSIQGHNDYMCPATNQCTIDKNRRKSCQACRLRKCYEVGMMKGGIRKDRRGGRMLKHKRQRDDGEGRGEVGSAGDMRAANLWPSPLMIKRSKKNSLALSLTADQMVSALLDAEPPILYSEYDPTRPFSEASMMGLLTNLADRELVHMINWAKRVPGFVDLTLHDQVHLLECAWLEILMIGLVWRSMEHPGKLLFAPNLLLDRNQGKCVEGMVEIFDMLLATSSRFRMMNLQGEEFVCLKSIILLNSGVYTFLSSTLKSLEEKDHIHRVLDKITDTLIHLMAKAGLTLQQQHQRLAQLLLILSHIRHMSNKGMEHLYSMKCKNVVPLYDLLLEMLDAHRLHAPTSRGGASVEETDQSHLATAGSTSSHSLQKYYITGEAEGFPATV

[12] = Lipophilicity, log D of the compound at pH 7.4 by shake flask method; format: physicochemical; conditions: buffer
How it was run: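 Shake-flask measurement of logD at pH 7.4.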

[13] = Clearance in rat at 0.5 mg/kg, iv or 1 mg/kg, po; format: ADME, organism-based; conditions: in vivo; how it was run: as §2
[14] = Solubility of the compound in phosphate buffer at pH 7.4 after 24 hrs; format: physicochemical
How it was run: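 Solubility in aqueous phosphate buffer at pH 7.4 after 24 h at 25 °C.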

[15] = Apparent permeability in human Caco2 cells at 10 uM; format: ADME, cell-based; conditions: Caco-2; how it was run: as §5
[16] = Half life in rat at 0.5 mg/kg, iv or 1 mg/kg, po; format: ADME, organism-based; conditions: in vivo; how it was run: as §2
[17] = AUC in rat at 1 mg/kg, po; format: ADME, organism-based; conditions: in vivo; how it was run: as §2
Cytochrome P450 2C9 = Cytochrome P450 2C9 (Homo sapiens, UniProt P11712); experiment: Inhibition of CYP2C9 in human liver microsomes; format: ADME; how it was run: as §3
[18] = AUC in dog at 1 mg/kg, po; format: ADME, organism-based, Canis lupus familiaris; conditions: in vivo; how it was run: as §2
[19] = Efflux ratio of apparent permeability in human Caco2 cells at 10 uM; format: ADME, cell-based; conditions: Caco-2; how it was run: as §5
Cytochrome P450 2C19 = Cytochrome P450 2C19 (Homo sapiens, UniProt P33261); experiment: Inhibition of CYP2C19 in human liver microsomes; format: ADME; how it was run: as §3
Cytochrome P450 2D6 = Cytochrome P450 2D6 (Homo sapiens, UniProt P10635); experiment: Inhibition of CYP2D6 in human liver microsomes; format: ADME; how it was run: as §3
[20] = Intrinsic clearance in human hepatocytes assessed per million cells; format: ADME, cell-based, Hepatocyte; conditions: read-out: CLH; how it was run: as §1
[21] = Fraction unbound in dog plasma by equilibrium dialysis; format: ADME, cell-free, Canis lupus familiaris
[22] = Volume of distribution at steady state in dog at 0.5 mg/kg, iv or 1 mg/kg, po; format: ADME, organism-based, Canis lupus familiaris; conditions: in vivo, read-out: Vdss; how it was run: as §2
[23] = Fraction unbound in 10% human plasma by equilibrium dialysis; format: ADME, cell-free; conditions: 10% plasma; how it was run: as §4
[24] = Oral bioavailability in rat at 1 mg/kg; format: ADME, organism-based; conditions: in vivo; how it was run: as §2
[25] = Volume of distribution at steady state in rat at 0.5 mg/kg, iv or 1 mg/kg, po; format: ADME, organism-based; conditions: in vivo, read-out: Vdss; how it was run: as §2
[26] = Intrinsic clearance in dog hepatocytes assessed per million cells; format: ADME, cell-based, Canis lupus familiaris, Hepatocyte; conditions: read-out: CLH; how it was run: as §1
Estrogen receptor [27] = target: T2, Estrogen receptor; experiment: Induction of ERalpha degradation in human MCF7 cells after 18 to 24 hrs by in multiplexed cell assay; format: cell-based
How it was run: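 MCF-7 cells were kept at 37 °C, 5% CO₂ in phenol red-free RPMI1640 with 5% charcoal-stripped FCS and 2 mmol/L glutamine. Compounds came from 10 mmol/L DMSO stocks.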

[28] = Stability in pH 10 deuterated buffer assessed as compound remaining after 8 days by 1H NMR spectroscopy; format: physicochemical; conditions: pH 10, 192 h
How it was run: (§6)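 Compound diluted from a 25 mM DMSO-d6 stock to a final 1 mM in each deuterated buffer. Followed by ¹H NMR (500 MHz, water suppression, 64 scans) and LC-MS at 0, 24, 72 and 192 h (8 days).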

[29] = Stability in pH 4 deuterated buffer assessed as compound remaining after 8 days by 1H NMR spectroscopy; format: physicochemical; conditions: pH 4, 192 h; how it was run: as §6
[30] = Stability in pH 7.4 deuterated buffer assessed as compound remaining after 8 days by 1H NMR spectroscopy; format: physicochemical; conditions: pH 7.4, 192 h; how it was run: as §6

Cytochrome P450 2D6, sequence (P10635 whole entry): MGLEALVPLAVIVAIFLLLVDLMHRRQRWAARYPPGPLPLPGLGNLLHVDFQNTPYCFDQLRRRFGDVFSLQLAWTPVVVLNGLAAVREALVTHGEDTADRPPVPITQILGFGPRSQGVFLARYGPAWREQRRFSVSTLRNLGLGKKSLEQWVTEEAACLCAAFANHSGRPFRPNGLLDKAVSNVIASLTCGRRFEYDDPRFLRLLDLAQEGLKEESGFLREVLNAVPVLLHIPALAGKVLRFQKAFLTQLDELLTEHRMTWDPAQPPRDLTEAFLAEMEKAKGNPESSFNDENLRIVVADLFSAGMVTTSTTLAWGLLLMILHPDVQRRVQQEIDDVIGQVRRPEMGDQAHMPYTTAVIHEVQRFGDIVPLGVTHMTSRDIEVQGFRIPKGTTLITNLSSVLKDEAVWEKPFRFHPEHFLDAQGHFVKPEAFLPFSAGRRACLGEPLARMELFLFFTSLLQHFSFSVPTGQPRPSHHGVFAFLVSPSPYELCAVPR
Cytochrome P450 2C19, sequence (P33261 whole entry): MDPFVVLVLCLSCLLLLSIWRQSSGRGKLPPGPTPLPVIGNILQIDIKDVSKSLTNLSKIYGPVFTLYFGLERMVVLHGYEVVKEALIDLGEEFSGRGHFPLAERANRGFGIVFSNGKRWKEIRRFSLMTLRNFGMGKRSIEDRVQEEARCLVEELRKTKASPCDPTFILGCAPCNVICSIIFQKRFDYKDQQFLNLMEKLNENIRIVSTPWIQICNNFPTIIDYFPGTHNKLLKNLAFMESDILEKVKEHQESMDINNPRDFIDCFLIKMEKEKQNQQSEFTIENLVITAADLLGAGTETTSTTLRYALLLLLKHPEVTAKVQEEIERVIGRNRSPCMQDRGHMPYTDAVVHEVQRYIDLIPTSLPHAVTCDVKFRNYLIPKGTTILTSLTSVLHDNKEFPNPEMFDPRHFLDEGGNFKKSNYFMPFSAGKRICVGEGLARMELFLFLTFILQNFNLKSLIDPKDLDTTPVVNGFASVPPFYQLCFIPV
Cytochrome P450 3A4, sequence (P08684 whole entry, canonical isoform): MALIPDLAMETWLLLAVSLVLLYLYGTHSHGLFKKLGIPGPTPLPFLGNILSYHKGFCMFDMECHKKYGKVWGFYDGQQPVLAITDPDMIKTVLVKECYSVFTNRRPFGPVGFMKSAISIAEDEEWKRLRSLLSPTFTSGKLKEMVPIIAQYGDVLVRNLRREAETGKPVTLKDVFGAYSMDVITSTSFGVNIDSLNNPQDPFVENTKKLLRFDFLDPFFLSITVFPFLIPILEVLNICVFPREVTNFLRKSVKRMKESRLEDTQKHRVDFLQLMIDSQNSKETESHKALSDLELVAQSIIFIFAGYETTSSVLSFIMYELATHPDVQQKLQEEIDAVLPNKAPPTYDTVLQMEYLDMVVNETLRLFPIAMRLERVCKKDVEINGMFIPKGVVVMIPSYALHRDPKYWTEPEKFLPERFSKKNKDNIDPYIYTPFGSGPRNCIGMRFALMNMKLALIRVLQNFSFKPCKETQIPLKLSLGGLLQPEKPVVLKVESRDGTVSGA
Cytochrome P450 2C9, sequence (P11712 whole entry): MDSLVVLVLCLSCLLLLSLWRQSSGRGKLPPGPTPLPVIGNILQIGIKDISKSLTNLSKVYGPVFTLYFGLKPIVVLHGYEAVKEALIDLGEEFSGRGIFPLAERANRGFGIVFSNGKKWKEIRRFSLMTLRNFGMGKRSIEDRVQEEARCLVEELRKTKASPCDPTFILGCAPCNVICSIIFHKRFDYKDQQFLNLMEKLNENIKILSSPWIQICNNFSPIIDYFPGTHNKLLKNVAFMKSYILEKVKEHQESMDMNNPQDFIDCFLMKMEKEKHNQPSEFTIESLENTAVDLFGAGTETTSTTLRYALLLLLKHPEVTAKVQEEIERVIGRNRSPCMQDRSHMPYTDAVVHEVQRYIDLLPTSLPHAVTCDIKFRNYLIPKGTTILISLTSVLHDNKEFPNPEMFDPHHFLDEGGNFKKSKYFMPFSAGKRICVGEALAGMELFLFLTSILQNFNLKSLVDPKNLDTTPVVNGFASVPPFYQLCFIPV
Voltage-gated inwardly rectifying potassium channel KCNH2, sequence (Q12809 whole entry): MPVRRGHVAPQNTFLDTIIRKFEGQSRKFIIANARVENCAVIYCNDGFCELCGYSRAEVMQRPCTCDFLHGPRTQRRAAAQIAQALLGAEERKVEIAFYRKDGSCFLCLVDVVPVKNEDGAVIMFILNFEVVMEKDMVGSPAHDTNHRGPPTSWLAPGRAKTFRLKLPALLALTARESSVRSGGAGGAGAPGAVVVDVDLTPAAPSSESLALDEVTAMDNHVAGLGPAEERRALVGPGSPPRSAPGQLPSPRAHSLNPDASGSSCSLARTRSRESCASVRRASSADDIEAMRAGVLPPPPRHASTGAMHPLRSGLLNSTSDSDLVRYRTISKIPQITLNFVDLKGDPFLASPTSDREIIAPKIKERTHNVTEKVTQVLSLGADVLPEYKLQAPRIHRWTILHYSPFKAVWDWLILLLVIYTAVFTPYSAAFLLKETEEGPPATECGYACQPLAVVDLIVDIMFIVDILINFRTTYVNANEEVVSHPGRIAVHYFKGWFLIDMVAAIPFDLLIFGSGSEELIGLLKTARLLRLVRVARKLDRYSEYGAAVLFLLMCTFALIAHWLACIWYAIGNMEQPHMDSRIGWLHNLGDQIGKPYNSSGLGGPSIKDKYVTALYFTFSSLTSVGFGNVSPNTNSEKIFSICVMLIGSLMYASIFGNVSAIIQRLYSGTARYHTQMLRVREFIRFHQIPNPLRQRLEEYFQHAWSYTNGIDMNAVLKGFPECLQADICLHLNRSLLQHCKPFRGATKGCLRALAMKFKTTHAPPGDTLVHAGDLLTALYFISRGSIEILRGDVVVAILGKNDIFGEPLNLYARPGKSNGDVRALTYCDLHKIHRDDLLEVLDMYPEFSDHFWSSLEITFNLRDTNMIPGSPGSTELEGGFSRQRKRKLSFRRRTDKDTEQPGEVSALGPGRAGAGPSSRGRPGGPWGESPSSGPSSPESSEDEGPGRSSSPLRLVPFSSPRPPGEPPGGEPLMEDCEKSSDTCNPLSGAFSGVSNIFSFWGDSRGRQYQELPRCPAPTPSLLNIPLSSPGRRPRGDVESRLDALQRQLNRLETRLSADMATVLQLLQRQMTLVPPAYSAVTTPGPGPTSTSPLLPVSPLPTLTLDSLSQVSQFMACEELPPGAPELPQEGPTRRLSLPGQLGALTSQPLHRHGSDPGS

Compound	fraction unbound [1]	hepatocyte CLint [2] [µL/min/1e6 cells]	clearance [3] [mL/min/kg]	Ratio [5]	fraction unbound [6]	half-life [7] [h]	efflux ratio at 10 µM [8]	IC50 (Cytochrome P450 1A2) [nM]	bioavailability [9] [%]	Papp at 10 µM [10] [×10⁻⁶ cm/s]	IC50 (Estrogen receptor [11]) [nM]	logD [12]	clearance [13] [mL/min/kg]	solubility at 24 h [14] [µM]	Papp at 10 µM [15] [×10⁻⁶ cm/s]	half-life [16] [h]	AUC [17] [µM·h]	hepatocyte CLint [20] [µL/min/1e6 cells]	fraction unbound [23]	IC50 (Estrogen receptor [27]) [nM]	also measured
COc1cc(/C=C/C(=O)O)ccc1[C@@H]1c2ccc3[nH]ncc3c2C[C@@H](C)N1CC(C)(F)F	0.012	18	2.8	< 0.04	0.022	6.8	1.7	> 30000	45	8.4	1	2.5	32	810 (≈ 358 µg/mL)	6.2	1.3	0.21	5	0.0092	1	Stability [28]: Stable; Stability [29]: Stable; AUC [18]: 6.6 µM·h; Stability [30]: Stable; efflux ratio at 10 µM [19]: 2.2; IC50 (Cytochrome P450 2C19): > 30000 nM; IC50 (Cytochrome P450 2D6): > 30000 nM; fraction unbound [21]: 0.0087; Vd [22]: 0.36 L/kg; bioavailability [24]: 51%; Vd [25]: 1 L/kg; hepatocyte CLint [26]: 9.6 µL/min/1e6 cells
CC(C)CN1[C@H](c2ccc(/C=C/C(=O)O)cc2)c2ccc3[nH]ncc3c2CC1(C)C	–	6	–	< 0.04	0.066	–	–	–	–	–	20	2	–	–	–	–	–	93	0.036	1.58	–
C[C@@H]1Cc2c(ccc3[nH]ncc23)[C@@](C)(c2c(F)cc(/C=C/C(=O)O)cc2F)N1CC(C)(C)F	–	12	–	< 0.04	0.0023	–	–	–	–	–	0.398	2.9	–	–	–	–	–	10	0.0033	0.631	–
COc1cc(/C=C/C(=O)O)ccc1[C@@H]1c2ccc3[nH]ncc3c2C[C@@H](C)N1CC(C)(C)F	–	17	–	< 0.04	0.046	–	–	–	–	–	1.58	2.2	–	–	–	–	–	6	0.0098	0.631	–

Second part, led by results:

fraction unbound [1]	hepatocyte CLint [2] [µL/min/1e6 cells]	clearance [3] [mL/min/kg]	Ratio [5]	fraction unbound [6]	half-life [7] [h]	efflux ratio at 10 µM [8]	IC50 (Cytochrome P450 1A2) [nM]	bioavailability [9] [%]	Papp at 10 µM [10] [×10⁻⁶ cm/s]	IC50 (Estrogen receptor [11]) [nM]	logD [12]	clearance [13] [mL/min/kg]	solubility at 24 h [14] [µM]	Papp at 10 µM [15] [×10⁻⁶ cm/s]	half-life [16] [h]	AUC [17] [µM·h]	hepatocyte CLint [20] [µL/min/1e6 cells]	fraction unbound [23]	IC50 (Estrogen receptor [27]) [nM]	Compound	also measured
0.021	18	5.4	< 0.04	0.013	4.8	1.3	> 30000	36	10	0.398	2.3	26	760 (≈ 340 µg/mL)	5.8	3.7	0.57	8	0.011	0.398	C[C@@H]1Cc2c(ccc3[nH]ncc23)[C@@H](c2c(F)cc(/C=C/C(=O)O)cc2F)N1CC(C)(F)F	IC50 [4]: > 100000 nM; IC50 (Cytochrome P450 3A4): > 30000 nM; IC50 (Cytochrome P450 2C9): 6600 nM; AUC [18]: 3 µM·h; efflux ratio at 10 µM [19]: 2.6; IC50 (Cytochrome P450 2C19): > 30000 nM; IC50 (Cytochrome P450 2D6): > 30000 nM; fraction unbound [21]: 0.0062; Vd [22]: 0.63 L/kg; bioavailability [24]: 16%; Vd [25]: 1.6 L/kg; hepatocyte CLint [26]: 7.1 µL/min/1e6 cells
–	19	–	< 0.04	0.0052	–	–	–	–	–	1.26	3	–	–	–	–	–	22	0.0048	0.794	CC(C)CN1[C@H](c2c(F)cc(/C=C/C(=O)O)cc2F)c2ccc3[nH]ncc3c2C[C@H]1C	–
